Measured values reported in ChEMBL document CHEMBL3244051, “15,15-Ketals of natural prostaglandins and prostaglandin analogues. Synthesis and biological activities” (1978).
Active and inactive are the calls of the source. No cut-off for these calls is given here.

Experiments:
Rattus norvegicus [1] = experiment: Abortifacient activity in sc dosed early pregnant Wistar rat assessed as decrease in serum progesterone level administered in benzyl benzoate and castor oil on day 4 to day 7 of gestation measured on day 3, 5, 7 and 9 of gestation by RIA relative to PGF2alpha; format: functional
In short: (§1)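 Female Wistar rats mated at proestrus; sperm in vaginal smear next day defines day 1 of gestation. Dosed sc in 0.2 mL oil (benzyl benzoate:castor oil 1:3) on days 4–7; 4 rats/group. Orbital plexus blood taken days 3, 5, 7, 9 for serum progesterone by RIA; rats killed day 9, uteri inspected for abortion.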

Ileum = experiment: Contraction of guinea pig ileum relative to PGF2alpha; format: functional, Cavia porcellus
[2] = […] activity in rat uterus assessed as uterine contraction relative to PGF2alpha; format: functional
In short: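 Isolated rat uterine horns held in salt solution matching extracellular fluid; contractions recorded isotonically as length change. One horn of each animal received test agent, the other the reference, in separate organ baths; n = 4 paired comparisons. Contraction height (mm) analysed by analysis of variance.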

Rattus norvegicus [3] = experiment: Abortifacient activity in sc dosed early pregnant Wistar rat assessed as decrease in serum progesterone level measured per animal administered in benzyl benzoate and castor oil on day 4 to day 7 of gestation measured on day 3, 5, 7 and 9 of gestation by RIA; format: functional; in short: as §1

COC(=O)CCC/C=C\C[C@@H]1[C@@H](/C=C/C2(COc3ccccc3)OCCO2)[C@H](O)C[C@@H]1O
fold change (FC) (Rattus norvegicus [1]): 100 | fold change (FC) (Ileum): <0.1 | fold change (FC) [2]: >10

CCCCCC1(/C=C/[C@@H]2[C@@H](C/C=C\CCCC(=O)O)[C@@H](O)C[C@H]2O)OCCO1
fold change (FC) (Rattus norvegicus [1]): 1 | fold change (FC) [2]: 5

CCCCOC(=O)CCC/C=C\C[C@@H]1[C@@H](/C=C/C2(COc3ccccc3)OCCO2)[C@H](O)C[C@@H]1O
fold change (FC) (Rattus norvegicus [1]): 30 | fold change (FC) [2]: 10

O=C(O)CCC/C=C\C[C@@H]1[C@@H](/C=C/C2(COc3ccccc3)OCCO2)[C@H](O)C[C@@H]1O [ETIPROSTON]
fold change (FC) (Rattus norvegicus [1]): 10 | fold change (FC) (Ileum): 0.1 | fold change (FC) [2]: 10

CCCCCC1(/C=C/[C@@H]2[C@@H](C/C=C\CCCC(=O)OC)[C@@H](O)C[C@H]2O)OCC(C)(C)CO1
fold change (FC) (Rattus norvegicus [1]): <0.3 | fold change (FC) [2]: <0.1

CCCCC[C@H](O)/C=C/[C@@H]1[C@@H](C/C=C\CCCC(=O)O)[C@@H](O)C[C@H]1O [DINOPROST]
Activity (Rattus norvegicus [3]): 0.3 mg/day

NC(CO)(CO)CO.O=C(O)CCC/C=C\C[C@@H]1[C@@H](/C=C/C2(COc3ccccc3)OCCO2)[C@H](O)C[C@@H]1O
fold change (FC) [2]: >10

O=C(O)CCC/C=C\C[C@@H]1[C@@H](/C=C/C2(COc3ccccc3)OCCO2)[C@H](O)C[C@@H]1O
Activity (Rattus norvegicus [1]): Active

CCCCCC(/C=C/[C@@H]1[C@@H](C/C=C\CCCC(=O)OC)[C@@H](O)C[C@H]1O)(OC)OC
fold change (FC) (Rattus norvegicus [1]): <0.1 | fold change (FC) (Ileum): <0.1 | fold change (FC) [2]: 0.1

CCCCCC1(CC[C@@H]2[C@@H](C/C=C\CCCC(=O)OC)[C@@H](O)C[C@H]2O)OCCO1
fold change (FC) (Rattus norvegicus [1]): <0.3 | fold change (FC) [2]: 1

COC(=O)CCC/C=C\C[C@@H]1[C@@H](/C=C/C2(COc3ccc(F)cc3)OCCO2)[C@H](O)C[C@@H]1O
fold change (FC) (Rattus norvegicus [1]): 10 | fold change (FC) [2]: 10

COC(=O)CCC/C=C\C[C@@H]1[C@@H](CCC2(COc3ccccc3)OCCO2)[C@H](O)C[C@@H]1O
fold change (FC) (Rattus norvegicus [1]): 10 | fold change (FC) [2]: >10

COC(=O)CCC/C=C\C[C@@H]1[C@@H](/C=C/C2(c3ccc(Cl)cc3)OCCO2)[C@H](O)C[C@@H]1O
fold change (FC) (Rattus norvegicus [1]): 10 | fold change (FC) [2]: 10

CCCCCC1(/C=C/[C@@H]2[C@@H](C/C=C\CCCC(=O)OC)[C@@H](O)C[C@H]2O)OCCCO1
fold change (FC) (Rattus norvegicus [1]): <0.3 | fold change (FC) [2]: <0.1

COC(=O)CCC/C=C\C[C@@H]1[C@@H](/C=C/C2(CCc3ccccc3)OCCO2)[C@H](O)C[C@@H]1O
fold change (FC) (Rattus norvegicus [1]): 30 | fold change (FC) [2]: >10

COC(=O)CCC/C=C\C[C@@H]1[C@@H](/C=C/C2(COc3cccc(C(F)(F)F)c3)OCCO2)[C@H](O)C[C@@H]1O
fold change (FC) (Rattus norvegicus [1]): 10 | fold change (FC) (Ileum): <0.1 | fold change (FC) [2]: >10

CCCCCC1(/C=C/[C@@H]2[C@@H](C/C=C\CCCC(=O)OC)[C@@H](O)C[C@H]2O)OCCO1
fold change (FC) (Rattus norvegicus [1]): 1 | fold change (FC) (Ileum): 0.1 | fold change (FC) [2]: 5
